SMILES strings stand for the structures.

We go through 3 compounds from ChEMBL document CHEMBL5653631, “A Potent and Selective ULK1 Inhibitor Suppresses Autophagy and Sensitizes Cancer Cells to Nutrient Stress” (iScience, 2018).

The target in assay [1] is T1, Myosin-IIIb (Homo sapiens) (UniProt Q8WXR4).
T1 sequence (whole entry): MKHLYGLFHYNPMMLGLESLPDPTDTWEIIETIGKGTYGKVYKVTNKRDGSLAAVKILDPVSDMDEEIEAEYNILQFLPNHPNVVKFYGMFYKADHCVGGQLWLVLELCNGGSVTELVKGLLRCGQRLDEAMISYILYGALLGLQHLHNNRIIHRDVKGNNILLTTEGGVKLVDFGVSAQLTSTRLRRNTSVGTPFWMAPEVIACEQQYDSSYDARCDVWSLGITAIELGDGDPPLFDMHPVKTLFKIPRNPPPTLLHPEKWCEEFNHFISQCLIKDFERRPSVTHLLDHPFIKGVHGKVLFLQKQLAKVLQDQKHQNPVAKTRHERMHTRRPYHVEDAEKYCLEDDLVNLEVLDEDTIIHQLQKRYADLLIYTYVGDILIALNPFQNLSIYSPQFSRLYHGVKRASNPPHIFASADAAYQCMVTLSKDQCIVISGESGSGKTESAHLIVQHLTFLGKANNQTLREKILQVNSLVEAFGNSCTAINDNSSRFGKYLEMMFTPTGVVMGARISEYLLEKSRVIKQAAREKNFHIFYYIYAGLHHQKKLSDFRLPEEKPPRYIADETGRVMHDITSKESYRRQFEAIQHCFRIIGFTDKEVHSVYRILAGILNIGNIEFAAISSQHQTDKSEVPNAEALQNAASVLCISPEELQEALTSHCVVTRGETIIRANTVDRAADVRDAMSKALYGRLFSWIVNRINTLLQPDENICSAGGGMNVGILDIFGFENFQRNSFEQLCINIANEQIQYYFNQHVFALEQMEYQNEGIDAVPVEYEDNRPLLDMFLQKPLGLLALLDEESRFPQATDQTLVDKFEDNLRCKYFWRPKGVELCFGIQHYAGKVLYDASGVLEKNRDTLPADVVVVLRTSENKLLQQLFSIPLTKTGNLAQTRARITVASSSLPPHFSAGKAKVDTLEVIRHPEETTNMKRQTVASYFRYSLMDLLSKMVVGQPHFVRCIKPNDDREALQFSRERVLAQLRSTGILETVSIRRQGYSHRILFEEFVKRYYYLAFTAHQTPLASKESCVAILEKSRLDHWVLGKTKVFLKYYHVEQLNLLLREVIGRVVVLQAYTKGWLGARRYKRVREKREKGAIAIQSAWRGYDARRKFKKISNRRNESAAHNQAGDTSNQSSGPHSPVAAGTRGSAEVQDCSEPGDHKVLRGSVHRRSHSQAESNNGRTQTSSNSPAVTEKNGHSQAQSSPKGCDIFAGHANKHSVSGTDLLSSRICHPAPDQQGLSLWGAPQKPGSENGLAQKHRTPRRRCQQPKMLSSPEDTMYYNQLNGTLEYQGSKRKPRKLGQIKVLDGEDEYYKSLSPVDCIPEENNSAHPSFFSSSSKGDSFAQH
Put plainly: Inhibition of human recombinant MYO3B at 40 nM in presence of ATP by radiometric assay relative to control.

Assay [2] deals with T2, Activin receptor type-1B (Homo sapiens) (UniProt P36896).
T2 sequence (whole entry): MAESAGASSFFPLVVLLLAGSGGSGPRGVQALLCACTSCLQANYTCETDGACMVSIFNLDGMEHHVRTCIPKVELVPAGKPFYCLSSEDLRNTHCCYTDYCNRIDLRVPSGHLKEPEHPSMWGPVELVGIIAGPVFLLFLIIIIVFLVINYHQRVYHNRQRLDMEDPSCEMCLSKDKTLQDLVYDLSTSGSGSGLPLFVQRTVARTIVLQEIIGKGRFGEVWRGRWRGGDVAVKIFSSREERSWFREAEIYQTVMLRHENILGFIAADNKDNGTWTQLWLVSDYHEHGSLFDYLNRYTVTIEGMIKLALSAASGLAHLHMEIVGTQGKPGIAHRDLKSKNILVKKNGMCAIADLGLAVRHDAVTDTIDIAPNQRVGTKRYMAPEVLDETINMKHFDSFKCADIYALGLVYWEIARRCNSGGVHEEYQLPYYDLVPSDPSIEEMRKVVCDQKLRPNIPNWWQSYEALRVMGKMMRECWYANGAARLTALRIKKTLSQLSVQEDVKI
In words: Inhibition of human recombinant ALK4 at 40 nM related to control ULK1. In outline: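 Radiometric activity assays in a panel of 327 human recombinant kinases, each run in duplicate at one inhibitor concentration. Activity remaining is expressed as percent of vehicle control, and percent inhibition is calculated as 100% minus percent activity remaining.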

Assay [3] deals with Serine/threonine-protein kinase PRP4 homolog (Homo sapiens) (UniProt Q13523). Put plainly: Inhibition of human recombinant PRP4 at 40 nM related to control ULK1.
The species entered for assay [4] is Homo sapiens. Put plainly: Inhibition of human recombinant CK1d at 500 nM related to control ULK1.
The target of assay [5] is Calcium/calmodulin-dependent protein kinase kinase 2 (Homo sapiens) (UniProt Q96RR4). Put plainly: Inhibition of human recombinant CaMKK2 at 500 nM related to control ULK1.
Assay [6] concerns the target T3, Protein kinase C epsilon type (Homo sapiens) (UniProt Q02156).
T3 sequence (whole entry): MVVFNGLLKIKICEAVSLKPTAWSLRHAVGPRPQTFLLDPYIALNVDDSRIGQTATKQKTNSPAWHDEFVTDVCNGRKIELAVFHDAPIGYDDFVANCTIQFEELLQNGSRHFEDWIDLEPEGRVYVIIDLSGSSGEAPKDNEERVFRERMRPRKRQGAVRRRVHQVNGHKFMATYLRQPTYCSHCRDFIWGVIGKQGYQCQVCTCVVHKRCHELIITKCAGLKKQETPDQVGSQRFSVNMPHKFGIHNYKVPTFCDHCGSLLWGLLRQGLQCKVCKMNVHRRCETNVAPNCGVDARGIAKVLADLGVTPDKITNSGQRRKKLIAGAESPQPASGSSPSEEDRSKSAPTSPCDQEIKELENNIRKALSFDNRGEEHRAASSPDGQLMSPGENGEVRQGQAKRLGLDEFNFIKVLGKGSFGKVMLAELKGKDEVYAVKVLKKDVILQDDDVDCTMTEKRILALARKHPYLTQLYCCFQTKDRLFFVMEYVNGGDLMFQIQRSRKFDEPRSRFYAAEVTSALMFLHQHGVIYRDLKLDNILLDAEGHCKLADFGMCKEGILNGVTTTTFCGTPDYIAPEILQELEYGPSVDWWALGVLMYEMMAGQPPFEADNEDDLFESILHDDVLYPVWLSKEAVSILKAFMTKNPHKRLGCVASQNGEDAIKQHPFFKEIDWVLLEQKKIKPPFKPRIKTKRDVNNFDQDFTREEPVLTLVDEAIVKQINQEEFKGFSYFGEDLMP
In words: Inhibition of human recombinant PKCe at 500 nM related to control ULK1.

Assay [7] deals with Serine/threonine-protein kinase PRP4 homolog (Homo sapiens) (UniProt Q13523). In words: Inhibition of human recombinant PRP4 at 500 nM in presence of ATP by radiometric assay relative to control.
The target of assay [8] is Vascular endothelial growth factor receptor 1 (Homo sapiens) (UniProt P17948). Put plainly: Inhibition of human recombinant FLT1 at 15 nM related to control ULK1.
Sequence of Vascular endothelial growth factor receptor 1 (Homo sapiens) (P17948 whole entry): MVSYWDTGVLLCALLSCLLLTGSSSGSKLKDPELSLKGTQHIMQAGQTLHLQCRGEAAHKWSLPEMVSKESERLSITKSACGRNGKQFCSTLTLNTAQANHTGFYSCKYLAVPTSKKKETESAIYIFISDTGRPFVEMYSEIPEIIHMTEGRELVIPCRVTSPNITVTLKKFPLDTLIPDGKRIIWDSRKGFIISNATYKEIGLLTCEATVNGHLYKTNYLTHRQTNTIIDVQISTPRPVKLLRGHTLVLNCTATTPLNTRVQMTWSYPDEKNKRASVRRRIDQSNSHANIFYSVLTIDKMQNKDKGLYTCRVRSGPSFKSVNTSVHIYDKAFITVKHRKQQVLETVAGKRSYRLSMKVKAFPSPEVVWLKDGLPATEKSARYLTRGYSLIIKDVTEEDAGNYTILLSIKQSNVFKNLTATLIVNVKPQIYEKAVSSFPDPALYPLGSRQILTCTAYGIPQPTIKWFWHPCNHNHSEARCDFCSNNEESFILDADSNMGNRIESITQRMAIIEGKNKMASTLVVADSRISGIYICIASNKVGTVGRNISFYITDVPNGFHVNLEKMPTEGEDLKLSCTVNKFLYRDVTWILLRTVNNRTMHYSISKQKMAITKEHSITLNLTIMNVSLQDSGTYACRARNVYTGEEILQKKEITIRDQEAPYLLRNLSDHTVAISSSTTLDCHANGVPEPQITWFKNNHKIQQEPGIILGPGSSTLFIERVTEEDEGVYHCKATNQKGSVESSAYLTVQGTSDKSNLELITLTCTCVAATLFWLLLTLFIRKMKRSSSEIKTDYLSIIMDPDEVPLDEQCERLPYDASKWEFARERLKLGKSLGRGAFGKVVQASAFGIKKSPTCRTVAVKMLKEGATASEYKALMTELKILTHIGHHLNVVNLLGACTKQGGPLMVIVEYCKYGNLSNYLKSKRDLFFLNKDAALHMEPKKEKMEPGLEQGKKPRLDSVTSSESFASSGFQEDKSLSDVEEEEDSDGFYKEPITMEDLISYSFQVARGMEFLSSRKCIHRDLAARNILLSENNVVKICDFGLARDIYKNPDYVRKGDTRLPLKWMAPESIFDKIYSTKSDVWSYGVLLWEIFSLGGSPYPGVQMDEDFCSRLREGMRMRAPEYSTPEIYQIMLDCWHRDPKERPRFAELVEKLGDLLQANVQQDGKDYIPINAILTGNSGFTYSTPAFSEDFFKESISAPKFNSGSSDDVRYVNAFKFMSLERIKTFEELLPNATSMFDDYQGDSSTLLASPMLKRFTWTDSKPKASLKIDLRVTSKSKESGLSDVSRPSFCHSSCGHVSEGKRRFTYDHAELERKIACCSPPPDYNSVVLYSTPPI

Sequence of Serine/threonine-protein kinase PRP4 homolog (Homo sapiens) (Q13523 whole entry): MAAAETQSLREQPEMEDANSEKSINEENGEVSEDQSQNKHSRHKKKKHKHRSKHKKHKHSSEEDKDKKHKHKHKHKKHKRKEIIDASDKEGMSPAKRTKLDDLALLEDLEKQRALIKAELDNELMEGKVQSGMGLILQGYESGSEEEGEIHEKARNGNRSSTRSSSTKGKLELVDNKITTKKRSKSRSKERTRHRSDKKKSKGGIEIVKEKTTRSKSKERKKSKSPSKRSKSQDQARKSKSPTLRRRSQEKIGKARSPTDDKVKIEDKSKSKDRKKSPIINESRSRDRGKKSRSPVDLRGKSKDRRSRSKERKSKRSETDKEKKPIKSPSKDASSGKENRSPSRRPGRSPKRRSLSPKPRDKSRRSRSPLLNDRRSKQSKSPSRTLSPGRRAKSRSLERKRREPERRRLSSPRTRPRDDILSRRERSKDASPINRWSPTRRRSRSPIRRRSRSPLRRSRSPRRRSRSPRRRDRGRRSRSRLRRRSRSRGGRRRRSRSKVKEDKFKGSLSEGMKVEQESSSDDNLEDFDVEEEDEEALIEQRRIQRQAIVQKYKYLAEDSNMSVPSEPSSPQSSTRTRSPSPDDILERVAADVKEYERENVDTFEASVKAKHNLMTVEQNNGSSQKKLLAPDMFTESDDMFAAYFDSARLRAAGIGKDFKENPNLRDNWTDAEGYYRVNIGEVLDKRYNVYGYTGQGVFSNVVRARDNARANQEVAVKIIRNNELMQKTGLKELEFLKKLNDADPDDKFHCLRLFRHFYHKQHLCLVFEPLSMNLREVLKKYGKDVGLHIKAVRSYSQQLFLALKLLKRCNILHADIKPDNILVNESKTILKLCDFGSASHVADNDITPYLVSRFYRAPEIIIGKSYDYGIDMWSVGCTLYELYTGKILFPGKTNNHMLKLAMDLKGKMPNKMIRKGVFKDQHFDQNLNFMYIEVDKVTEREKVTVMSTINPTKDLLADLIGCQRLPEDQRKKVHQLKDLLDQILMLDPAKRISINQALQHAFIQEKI
Sequence of Calcium/calmodulin-dependent protein kinase kinase 2 (Homo sapiens) (Q96RR4 2-588 limits assumed): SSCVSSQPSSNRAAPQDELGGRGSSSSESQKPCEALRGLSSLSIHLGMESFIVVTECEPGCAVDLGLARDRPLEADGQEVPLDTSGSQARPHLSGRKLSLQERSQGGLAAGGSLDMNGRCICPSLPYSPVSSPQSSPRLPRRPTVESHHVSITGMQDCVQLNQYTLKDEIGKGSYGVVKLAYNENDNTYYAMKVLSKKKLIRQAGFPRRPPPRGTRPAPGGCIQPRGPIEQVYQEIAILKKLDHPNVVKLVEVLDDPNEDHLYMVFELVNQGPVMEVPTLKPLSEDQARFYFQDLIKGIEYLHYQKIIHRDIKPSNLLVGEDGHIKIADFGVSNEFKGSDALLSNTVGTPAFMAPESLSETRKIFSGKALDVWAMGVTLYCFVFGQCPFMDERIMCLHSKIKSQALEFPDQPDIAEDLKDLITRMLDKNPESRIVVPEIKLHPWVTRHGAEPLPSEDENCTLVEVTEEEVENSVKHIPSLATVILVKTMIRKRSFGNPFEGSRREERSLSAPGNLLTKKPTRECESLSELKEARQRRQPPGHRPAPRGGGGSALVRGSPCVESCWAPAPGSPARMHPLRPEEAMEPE

For orientation: inhibition means the relative decrease from the control value, in per cent. With `O=C(N[C@@H](C1CC1)C(F)(F)F)c1cc(-c2cnn3cc(-c4ccc(F)cc4)cnc23)cs1`, the inhibition in assay [1] amounted to 0%. Further, the fold change (FC) worked out at 0 in assay [2] and 0.08 in assay [3].

Take `CNC(=O)c1ccccc1Oc1nc(Nc2cc(OC)c(OC)c(OC)c2)ncc1Br`: the figures for the fold change (FC) in assay [4], in assay [5] and in assay [6] were 0.14, 0.05 and 0, respectively. The inhibition in assay [7] was 2%.

Take `CC(C)[C@H](NC(=O)c1cc(-c2cnn3cc(-c4ccc(OCCN5CCCCC5)cc4)cnc23)cs1)C(F)(F)F`: the fold change (FC) in assay [8] turned out to be 0.1.
